Experimental data from ChEMBL document CHEMBL4251649, “Discovery and optimization of phthalazinone derivatives as a new class of potent dengue virus inhibitors” (Eur J Med Chem, 2018).
pIC50: −log10 of the molar value.

How the values were obtained:
dengue virus type 2 = assay: Antiviral activity against DENV2 D2Y98P infected in human HuH7 cells assessed as inhibition of viral RNA replication incubated for 48 hrs by qRT-PCR method; assay type: functional, organism-based; details: Huh-7, 48 h
In short: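 Huh7 cells (4×10^4/well, 2% FBS DMEM, overnight) infected with DENV-2 D2Y98P at MOI 2 for 2 h, washed, then given compound in fresh medium; after 48 h the supernatant viral genomic RNA was extracted and quantified by one-step qRT-PCR; IC50 and IC90 were taken as 50% and 90% inhibition of RNA replication.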

[1] = Cytotoxicity against human HuH7 cells assessed as reduction in cell viability after 48 hrs by MTT assay; assay type: cell-based, Huh-7
In short: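 The Huh7 cells were seeded and treated with compound in the same way as the antiviral assay, and viability was read by MTT reduction. CC50 is the compound concentration that lowered the readout to half of the no-compound control.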

[2] = Selectivity index, CC50 for human HuH7 cells to IC50 for DENV2 D2Y98P; assay type: toxicity; details: read-out: Ratio CC50/IC50
In short: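 SI is calculated as CC50 (MTT cytotoxicity in Huh7) divided by IC50 (qRT-PCR of DENV-2 D2Y98P supernatant RNA, Huh7, MOI 2, 48 h).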

SMILES	pIC50 (dengue virus type 2)	IC90 (dengue virus type 2) [µM]	CC50 at 48 h [1] [µM]	selectivity ratio [2]
CN(C)CCCCOC(=O)Nc1ccc(-n2nc(-c3ccc(F)cc3)c3ccccc3c2=O)cc1	5.87	12.6	21.8	16.2
CN(C)CCCCOC(=O)Nc1ccc(Cn2nc(-c3ccc(C#N)cc3)c3ccccc3c2=O)cc1	6.15	7.07	37	52.8
CN(C)CCCCOC(=O)Nc1ccc(Cn2nc(-c3cccnc3)c3ccccc3c2=O)cc1	5.20	30.2	68	10.7
CN(C)CCCCOC(=O)Nc1ccc(Cn2nc(-c3cnn(C)c3)c3ccccc3c2=O)cc1	5.19	43.3	55.9	8.5
CN(C)CCCCOC(=O)Nc1ccc(Cn2nc(-c3ccccc3C(F)(F)F)c3ccccc3c2=O)cc1	5.70	3.37	35.7	18
CN(C)CCCCOC(=O)Nc1ccccc1Cn1nc(-c2ccc(F)cc2)c2ccccc2c1=O	5.55	13.2	48.5	17.1
CN(C)CCCCOC(=O)Nc1ccc(Cn2nc(-c3ccccc3F)c3ccccc3c2=O)cc1	5.88	8.79	52.5	39.8
CN(C)CCCC(=O)Nc1ccc(Cn2nc(-c3ccc(F)cc3)c3ccccc3c2=O)cc1	6.00	8.42	38.2	38.2
CN(C)CCCCOC(=O)Nc1ccc(Cn2nc(-c3ccc(C(F)(F)F)cc3)c3ccccc3c2=O)cc1	5.83	6.61	3.36	2.3
CN(C)CCCCOC(=O)Nc1ccc(Cn2nc(-c3ccccc3C#N)c3ccccc3c2=O)cc1	5.26	12.4	90.7	16.4
CN(C)CCCCOC(=O)Nc1cccc(Cn2nc(-c3ccc(F)cc3)c3ccccc3c2=O)c1	6.19	4.65	8.51	13.3
CN(C)CCCCOC(=O)Nc1ccc(Cn2nc(-c3cccc(C#N)c3)c3ccccc3c2=O)cc1	5.76	5.09	17.2	10
